Assay results as given in PMC5499704 (Journal of medicinal chemistry, 2016).

What was measured:
MCF-7/TamR = assay: Proliferation of breast cancer cells, MCF-7/TamR; assay type: cell-based; conditions: Homo sapiens, MCF7, 120 h, read-out: IC50, proliferation
How it was run: (§1)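 Cells grown in phenol red-free DMEM with 5% FBS at 37 °C, 5% CO2. MCF-7/TamR cells were derived by prolonged 4-hydroxytamoxifen exposure. Cells seeded at 50000/well, then treated 5 days with test compound at six doses from 10−10 to 10−5 M, with DMSO vehicle. Viable cells counted by Coulter counter. Survival expressed as a percentage of vehicle, and IC50 taken from dose–response curves.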

MCF-7 = assay: Proliferation of breast cancer cells, MCF-7; assay type: cell-based; conditions: Homo sapiens, MCF7, 120 h, read-out: IC50, proliferation
How it was run: as §1

T47D-kb-Luc cells = assay: T47D-kb-Luc ERE luciferase reporter gene assay; assay type: cell-based, human; conditions: at 1 nM, in the presence of 0.01 nM estradiol (E2)
How it was run: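 Stably transfected T47D-kb-Luc reporter cells were stimulated with estradiol at 10−11 M plus test compound at 0.1, 1 or 10 nM. ERE-driven activity was read as relative luciferase units and normalized to the estradiol-only control. Run in quadruplicate in at least three separate experiments, reported as mean ± SD (%).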

ERα [1] = target: T1, ERα (Homo sapiens, UniProt P03372); assay: Western blot of ERα downregulation in T47D cells; assay type: cell-based; conditions: dose range 0.03–1 μM
T1 sequence (P03372 1-595): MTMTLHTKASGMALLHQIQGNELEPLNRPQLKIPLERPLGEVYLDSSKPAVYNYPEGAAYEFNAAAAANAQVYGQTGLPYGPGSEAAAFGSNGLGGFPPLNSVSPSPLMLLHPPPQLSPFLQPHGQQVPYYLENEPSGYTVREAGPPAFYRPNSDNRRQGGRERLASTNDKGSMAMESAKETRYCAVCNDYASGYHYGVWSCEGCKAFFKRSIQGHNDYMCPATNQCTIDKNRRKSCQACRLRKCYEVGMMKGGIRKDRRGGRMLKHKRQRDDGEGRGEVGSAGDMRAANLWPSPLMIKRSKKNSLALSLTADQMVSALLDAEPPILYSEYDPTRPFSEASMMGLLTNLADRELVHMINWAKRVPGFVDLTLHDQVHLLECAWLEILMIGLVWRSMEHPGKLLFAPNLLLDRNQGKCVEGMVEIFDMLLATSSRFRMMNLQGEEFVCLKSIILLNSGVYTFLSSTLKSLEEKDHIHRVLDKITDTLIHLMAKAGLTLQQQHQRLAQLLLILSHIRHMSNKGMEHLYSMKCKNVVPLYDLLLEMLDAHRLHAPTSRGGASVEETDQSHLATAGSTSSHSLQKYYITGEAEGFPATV

[2] = Stability in culture media in vitro; assay type: in vitro ADME; conditions: dissolved in ethanol then diluted in culture media for an extended period of time
ERα [3] = target: T1, ERα; assay: Western blot of ERα downregulation in T47D/PKCα cells; assay type: cell-based; conditions: dose range 0.03–1 μM
[4] = patients, cited from earlier work

SMILES	IC50 (MCF-7/TamR)	IC50 (MCF-7)	inhibition of E2-induced luciferase (ERE activity) (T47D-kb-Luc cells)	ER downregulation level (ERα [1])	metabolic stability in vitro [2]	ER downregulation level (ERα [3])	peak blood concentration ([4]; 500 mg im, FINDER1 and FINDER2 clinical trials ref 3, 5)	time to reach steady-state serum concentration ([4]; im monthly dose of 250 mg ref 4)
CC/C(=C(\c1ccc(O)cc1)c1ccc(OCCN(C)C)cc1)c1ccccc1 [Compound 4-OHT, 4-hydroxytamoxifen]	22 µM	0.0033 µM	–	–	–	–	–	–
C[C@]12CC[C@@H]3c4ccc(B(O)O)cc4C[C@@H](CCCCCCCCC[S+]([O-])CCCC(F)(F)C(F)(F)F)[C@H]3[C@@H]1CC[C@@H]2O (stereo partly drawn) [Compound 5, ((7R,8R,9S,13S,14S,17S)-17-Hydroxy-13-methyl-7-(9-((4,4,5,5,5-pentafluoropentyl)sulfinyl)nonyl)-7,8,9,11,12,13,14,15,16,17-deca-hydro-6H-cyclopenta[a]phenanthren-3-yl)boronic Acid]	–	–	completely blocking the estrogen response element (ERE) activity	greater than 50%	metabolic stability was later confirmed in vitro	greater than 50%	–	–
C[C@]12CC[C@@H]3c4ccc(O)cc4C[C@@H](CCCCCCCCC[S+]([O-])CCCC(F)(F)C(F)(F)F)[C@H]3[C@@H]1CC[C@@H]2O (stereo partly shown) [fulvestrant]	–	–	–	greater than 50%	–	greater than 50%	< 25 ng/mL	over 3 months
